Results of several laboratories.
Protocols differ between the studies behind these lines.
LRRK2: Leucine-rich repeat serine/threonine-protein kinase 2 (LRRK2, Homo sapiens, UniProt Q5S007)
LRRK2 G2019S: Leucine-rich repeat serine/threonine-protein kinase 2 (LRRK2, Homo sapiens, UniProt Q5S007, G2019S)

For `O=c1[nH]c2ccccc2n1C1CCN(Cc2ccc(-c3[nH]c4cc5ncnc5cc4nc3-c3ccccc3)cc2)CC1`, the remaining signal was 103% (LRRK2; cell-free assay; 0.5 µM).
With `Cc1nn(C)cc1-c1nc2c(N3CCN(Cc4ccc(Cl)cc4)CC3)c(Cl)cnc2[nH]1` the remaining binding was 85% (LRRK2 G2019S; binding, competition with immobilised ligand; 1 µM).
`Cn1cc(-c2cccc(N3CCc4c(sc5c4CC(C)(C)C5)C3=O)c2CO)cc(Nc2ccncn2)c1=O` has an inhibition of -1% (LRRK2; enzyme activity, inhibitor; 1 µM).
`N#CC1(c2ccccn2)CCN(Cc2cc(C(=O)O)c(=O)n3ccccc23)CC1` has a remaining binding of 100% (LRRK2 G2019S; cell-free assay, competition with immobilised ligand; 1 µM).
With `Nc1ncc(-c2nc(N3CCOCC3)nc(N3CCOCC3)n2)c(C(F)F)n1` the remaining binding was 91% (LRRK2 G2019S; binding, competition with immobilised ligand; 10 µM).
`CC(C)(C)c1cc(C=C(C#N)C#N)cc(Br)c1O` gave a remaining activity of 109% (LRRK2; enzyme activity, inhibitor; 0.5 µM).
`COc1ncccc1-c1cnn2ccc(N3CCN(C(=O)OC(C)C)CC3)nc12` has a remaining binding of 87% (LRRK2; binding, competition with immobilised ligand; 1 µM).
With `Cn1cncc1[C@@](O)(COc1ccc(C#N)cc1-c1ccc(OC(F)(F)F)cc1)c1ccc(C#N)cc1` the remaining binding was 91% (LRRK2 G2019S; cell-free assay, competition with immobilised ligand; 1 µM).
The inhibition of `C#Cc1n[nH]c2c(-c3cn(C(C)c4ccccn4)c(=O)[nH]c3=O)cc(F)cc12` (stereo not drawn) is reported as -0.2% (LRRK2; enzyme activity, inhibitor; 1 µM).
